Measurements: ChEMBL document CHEMBL3232838, “Synthesis, crystal structure and biological evaluation of some novel 1,2,4-triazolo[3,4-b]-1,3,4-thiadiazoles and 1,2,4-triazolo[3,4-b]-1,3,4-thiadiazines” (Eur J Med Chem, 2014)

Tests used:
Acetylcholinesterase = Acetylcholinesterase (Electrophorus electricus, UniProt O42275); test: Inhibition of electric eel acetylcholinesterase using acetylthiocholine iodide as substrate preincubated for 10 mins before substrate addition after 15 mins by Ellman's method
Cholinesterase = Cholinesterase (Homo sapiens, UniProt P06276); test: Inhibition of human BChE using butyrylthiocholine iodide as substrate preincubated for 10 mins before substrate addition after 15 mins by Ellman's method
Method in brief: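 Ellman assay in 50 mM Tris-HCl, 0.1 M NaCl, 0.02 M MgCl2, pH 8.0, with DMSO at 1% final. hBChE (3.4 U/mg) is preincubated with compound for 10 min at 25 °C. Blanks lack enzyme or substrate. IC50 from linear regression.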

[1] = molecular target: Intestinal-type alkaline phosphatase (Bos taurus, UniProt P19111); test: Inhibition of calf intestinal alkaline phosphatase using p-nitrophenyl phosphate as substrate preincubated for 10 mins before substrate addition after 30 mins
[2] = Anticancer activity against Syrian golden hamster BHK21 cells at 100 uM after 48 hrs by SRB assay; assay type: functional; conditions: Mesocricetus auratus, BHK-21, 48 h; read-out: GI
Method in brief: (§1)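 RPMI-1640 culture with 10% heat-inactivated FBS, 2 mM glutamine, 1 mM pyruvate and penicillin/streptomycin at 37 °C, 5% CO2. Cells per 96-well well: H157 10⁴, BHK-21 5×10⁴. After 24 h, monolayers were exposed to 100, 10, 1 or 0.1 µM compound for 48 h, with vincristine as standard. Cells were fixed in cold 50% TCA (4 °C, 1 h) and stained with 0.4% SRB in 1% acetic acid (30 min). Dye was dissolved in 10 mM Tris and read at A490 minus A630. Read-out was percent inhibition.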

[3] = Anticancer activity against Syrian golden hamster BHK21 cells at 10 uM after 48 hrs by SRB assay; assay type: functional; conditions: Mesocricetus auratus, BHK-21, 48 h; read-out: GI; method in brief: as §1
[4] = Anticancer activity against Syrian golden hamster BHK21 cells at 1 uM after 48 hrs by SRB assay; assay type: functional; conditions: Mesocricetus auratus, BHK-21, 48 h; read-out: GI; method in brief: as §1
[5] = Anticancer activity against Syrian golden hamster BHK21 cells at 0.1 uM after 48 hrs by SRB assay; assay type: functional; conditions: Mesocricetus auratus, BHK-21, 48 h; read-out: GI; method in brief: as §1
NCI-H157 [6] = test: Anticancer activity against human NCI-H157 cells at 100 uM after 48 hrs by SRB assay; assay type: functional; conditions: NCI-H157, 48 h, read-out: GI; method in brief: as §1
NCI-H157 [7] = test: Anticancer activity against human NCI-H157 cells at 10 uM after 48 hrs by SRB assay; assay type: functional; conditions: NCI-H157, 48 h, read-out: GI; method in brief: as §1
NCI-H157 [8] = test: Anticancer activity against human NCI-H157 cells at 1 uM after 48 hrs by SRB assay; assay type: functional; conditions: NCI-H157, 48 h, read-out: GI; method in brief: as §1
NCI-H157 [9] = test: Anticancer activity against human NCI-H157 cells at 0.1 uM after 48 hrs by SRB assay; assay type: functional; conditions: NCI-H157, 48 h, read-out: GI; method in brief: as §1
Leishmania major [10] = test: Antileishmanial activity against promastigote form of Leishmania major at 100 uM after 72 hrs by MTT assay; assay type: functional
Method in brief: (§2)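 Log-phase promastigotes grown at 25 °C in phenol-red-free D-MEM/F-12 with 10% heat-inactivated FBS, washed in PBS, seeded at 2.5×10⁶/mL (100 µL/well). Compounds in triplicate wells, 72 h at 25 °C; amphotericin B standard. MTT (5 mg/mL stock) 3 h, stopped with 50% isopropanol/10% SDS, OD570 minus 690. Percent inhibition vs control; mean ± SEM of three independent experiments.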

Leishmania major [11] = test: Antileishmanial activity against promastigote form of Leishmania major at 10 uM after 72 hrs by MTT assay; assay type: functional; method in brief: as §2
Leishmania major [12] = test: Antileishmanial activity against promastigote form of Leishmania major at 1 uM after 72 hrs by MTT assay; assay type: functional; method in brief: as §2
Leishmania major [13] = test: Antileishmanial activity against promastigote form of Leishmania major at 0.1 uM after 72 hrs by MTT assay; assay type: functional; method in brief: as §2

Chain of Acetylcholinesterase (O42275 whole entry): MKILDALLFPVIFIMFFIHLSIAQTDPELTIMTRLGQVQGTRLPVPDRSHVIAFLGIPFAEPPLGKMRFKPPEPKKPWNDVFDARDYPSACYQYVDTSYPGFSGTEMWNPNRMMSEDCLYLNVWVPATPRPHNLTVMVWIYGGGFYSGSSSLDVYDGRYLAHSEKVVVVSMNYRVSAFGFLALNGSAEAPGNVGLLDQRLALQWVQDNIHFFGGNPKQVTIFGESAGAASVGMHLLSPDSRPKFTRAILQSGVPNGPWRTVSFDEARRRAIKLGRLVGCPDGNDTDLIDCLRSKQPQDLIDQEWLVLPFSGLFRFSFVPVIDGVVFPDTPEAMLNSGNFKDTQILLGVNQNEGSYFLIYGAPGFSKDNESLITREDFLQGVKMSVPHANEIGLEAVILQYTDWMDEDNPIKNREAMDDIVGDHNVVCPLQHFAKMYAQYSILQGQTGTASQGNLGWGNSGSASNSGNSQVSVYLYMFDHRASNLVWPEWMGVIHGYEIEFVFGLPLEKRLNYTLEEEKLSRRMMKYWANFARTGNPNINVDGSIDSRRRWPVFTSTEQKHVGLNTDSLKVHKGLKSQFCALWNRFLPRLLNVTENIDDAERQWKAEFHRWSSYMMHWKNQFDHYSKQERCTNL
Chain of Cholinesterase (P06276 whole entry): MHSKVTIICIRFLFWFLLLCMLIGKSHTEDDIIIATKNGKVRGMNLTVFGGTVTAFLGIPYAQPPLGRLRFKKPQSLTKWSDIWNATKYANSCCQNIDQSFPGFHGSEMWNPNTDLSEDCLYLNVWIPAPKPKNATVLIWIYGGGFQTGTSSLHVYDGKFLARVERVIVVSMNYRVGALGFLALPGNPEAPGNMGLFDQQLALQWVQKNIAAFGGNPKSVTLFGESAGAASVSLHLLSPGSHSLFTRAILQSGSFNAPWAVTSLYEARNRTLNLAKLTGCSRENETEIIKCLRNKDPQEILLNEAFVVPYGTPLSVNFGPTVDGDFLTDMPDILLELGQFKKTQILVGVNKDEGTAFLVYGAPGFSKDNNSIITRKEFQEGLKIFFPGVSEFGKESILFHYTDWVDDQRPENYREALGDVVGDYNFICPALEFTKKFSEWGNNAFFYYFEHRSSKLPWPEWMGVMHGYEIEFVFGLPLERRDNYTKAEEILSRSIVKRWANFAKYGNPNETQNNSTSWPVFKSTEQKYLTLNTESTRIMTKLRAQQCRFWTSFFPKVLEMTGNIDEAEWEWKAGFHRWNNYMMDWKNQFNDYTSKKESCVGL
Chain of Intestinal-type alkaline phosphatase (P19111 whole entry): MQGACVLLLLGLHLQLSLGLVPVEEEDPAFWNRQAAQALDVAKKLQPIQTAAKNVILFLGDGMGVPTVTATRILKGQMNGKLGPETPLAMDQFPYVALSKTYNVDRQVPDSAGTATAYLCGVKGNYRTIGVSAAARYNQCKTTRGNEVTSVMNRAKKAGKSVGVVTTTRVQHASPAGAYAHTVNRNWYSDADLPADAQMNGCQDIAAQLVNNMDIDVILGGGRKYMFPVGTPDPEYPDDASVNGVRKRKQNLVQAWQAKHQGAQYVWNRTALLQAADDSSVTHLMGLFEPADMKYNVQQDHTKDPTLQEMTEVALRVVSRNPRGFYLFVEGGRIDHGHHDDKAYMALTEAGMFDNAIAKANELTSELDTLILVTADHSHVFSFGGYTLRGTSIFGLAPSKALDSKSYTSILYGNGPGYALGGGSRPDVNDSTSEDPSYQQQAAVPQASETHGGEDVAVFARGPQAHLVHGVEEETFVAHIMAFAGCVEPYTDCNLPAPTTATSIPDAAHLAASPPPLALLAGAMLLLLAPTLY

Row | SMILES | IC50 (Acetylcholinesterase) | IC50 (Cholinesterase) | IC50 [1] | inhibition of growth at 100 µM [2] | inhibition of growth at 10 µM [3] | inhibition of growth at 1 µM [4] | inhibition of growth at 0.1 µM [5] | inhibition of growth at 100 µM (NCI-H157 [6]) | inhibition of growth at 10 µM (NCI-H157 [7]) | inhibition of growth at 1 µM (NCI-H157 [8]) | inhibition of growth at 0.1 µM (NCI-H157 [9]) | inhibition at 100 µM (Leishmania major [10]) | inhibition at 10 µM (Leishmania major [11]) | inhibition at 1 µM (Leishmania major [12]) | inhibition at 0.1 µM (Leishmania major [13]) | inhibition (Cholinesterase)
1 | CCOc1ccc(Cc2nn3c(-c4ccncc4)nnc3s2)cc1 | 3.48 µM | 32.1 µM | 6.17 µM | 48.6% | 45.4% | 40.9% | 38.2% | 70.5% | 67.4% | 63.8% | 60.2% | 66.8% | 63% | 60.8% | 56.4% | 
2 | Cc1ccccc1OCc1nn2c(-c3ccncc3)nnc2s1 | 41.5 µM | 51.3 µM | 3.08 µM | 62.1% | 56.5% | 54.9% | 51.2% | 59.2% | 56.8% | 53.2% | 50.5% | 71.4% | 68.9% | 65.5% | 62.1% | 
3 | CC[C@]1(O)C[C@H]2CN(CCc3c([nH]c4ccccc34)[C@@](C(=O)OC)(c3cc4c(cc3OC)N(C=O)[C@H]3[C@@](O)(C(=O)OC)[C@H](OC(C)=O)[C@]5(CC)C=CCN6CC[C@]43[C@@H]65)C2)C1 [VINCRISTINE] |  |  |  | 74.5% | 72.6% | 70.9% | 69.8% | 74.5% | 72.6% | 70.9% | 69.8% |  |  |  |  | 
4 | Fc1ccc(-c2nn3c(-c4ccncc4)nnc3s2)cc1Cl | 30.2 µM |  | 2.01 µM | 51.4% | 46.3% | 43.6% | 40.9% | 53.7% | 50.9% | 46.6% | 43.6% | 56.7% | 54.3% | 51.6% | 47.7% | 14.4%
5 | C[C@@H]1[C@H](O)[C@@H](C)/C=C/C=C/C=C/C=C/C=C/C=C/C=C/[C@H](O[C@@H]2O[C@H](C)[C@@H](O)[C@H](N)[C@@H]2O)C[C@@H]2O[C@](O)(C[C@@H](O)C[C@@H](O)[C@H](O)CC[C@@H](O)C[C@@H](O)CC(=O)O[C@H]1C)C[C@H](O)[C@H]2C(=O)O [AMPHOTERICIN B] |  |  |  |  |  |  |  |  |  |  |  | 79.8% | 76.3% | 74.8% | 69.9% | 
6 | Fc1cc(Cl)ccc1-c1nn2c(-c3ccncc3)nnc2s1 | 21.3 µM | 9.57 µM | 0.92 µM | 55.6% | 51.6% | 47.2% | 44.4% | 85.5% | 80.9% | 77.8% | 73.7% | 52.5% | 49.5% | 46.2% | 42.5% | 
7 | O=[N+]([O-])c1cccc(C2=Nn3c(nnc3-c3ccncc3)SC2)c1 | 28 µM | 16.6 µM | 3.59 µM | 67.1% | 62.5% | 55.1% | 48.2% | 69.4% | 65.5% | 62.1% | 57.9% | 63.1% | 59.6% | 57.5% | 54.6% | 
8 | CN(C)C(=O)Oc1cccc([N+](C)(C)C)c1 [NEOSTIGMINE] | 14.2 µM | 26.1 µM |  |  |  |  |  |  |  |  |  |  |  |  |  | 
